Source: publication PMC5939375 (Biochemistry, 2016)
Entries after “also recorded” stand apart in the source; their conditions may differ.

Assays:
[1] = molecular target: T1, reduced WT FDTS (Thermotoga maritima, UniProt Q9WYT0); settings: cited from earlier work
T1 sequence (Q9WYT0 1-220): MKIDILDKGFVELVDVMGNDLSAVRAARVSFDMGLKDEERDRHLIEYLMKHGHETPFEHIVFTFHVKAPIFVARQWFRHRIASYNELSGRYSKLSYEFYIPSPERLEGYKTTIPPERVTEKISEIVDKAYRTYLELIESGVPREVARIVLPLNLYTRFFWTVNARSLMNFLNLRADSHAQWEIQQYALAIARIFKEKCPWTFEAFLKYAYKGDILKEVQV

[2] = molecular target: T1, reduced WT FDTS; experiment: Reactivity of dUMP analogs with reduced FDTS in the presence of CH2THF; format: biochemical; settings: anaerobic, 0.1 M Tris-HCl pH 8 at 25 °C; 200 μM CH2THF; 10 mM dU or 200 μM dUMS; over four hours
Summary of the method: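 Recombinant T. maritima WT enzyme, purified, converted to apo-protein with concentrated NaCl, and reconstituted with exogenous FAD after desalting. Run in anaerobic cuvettes in 0.1 M Tris-HCl, pH 8, 25 °C. To reduced enzyme, CH2THF (200 μM final) was added first, then test compound (final concentration as listed). Flavin spectra were followed by scanning spectrophotometry. The mixture was afterwards analysed by HPLC for 2′-deoxythymidine-5′-monosulfate.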

[3] = molecular target: T2, WT FDTS (Thermotoga maritima, UniProt Q9WYT0); experiment: Spectrophotometric titration of oxidized WT FDTS with ligand; format: binding
[4] = molecular target: T3, R90A FDTS (Thermotoga maritima, UniProt Q9WYT0, R90A); settings: R90A variant; oxidative half-reaction with dUMP and CH2THF; cited from earlier work
[5] = molecular target: T2, WT FDTS
[6] = molecular target: T4, R174A FDTS (Thermotoga maritima, UniProt Q9WYT0, R174A); experiment: Spectrophotometric titration of R174A FDTS with ligand; format: binding
[7] = cited from earlier work
[8] = molecular target: T4, R174A FDTS; settings: R174A variant; oxidative half-reaction with dUMP and CH2THF; cited from earlier work
[9] = molecular target: T3, R90A FDTS; experiment: Spectrophotometric titration of R90A FDTS with ligand; format: binding

T4 sequence (Q9WYT0 whole entry R174A): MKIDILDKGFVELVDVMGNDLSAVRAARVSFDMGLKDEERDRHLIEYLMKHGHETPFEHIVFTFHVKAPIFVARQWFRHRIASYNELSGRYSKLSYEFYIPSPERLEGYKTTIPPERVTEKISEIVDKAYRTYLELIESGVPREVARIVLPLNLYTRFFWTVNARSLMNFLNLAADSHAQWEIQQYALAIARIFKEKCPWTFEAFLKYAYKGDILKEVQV
T3 sequence (Q9WYT0 whole entry R90A): as the sequence (Q9WYT0 whole entry R174A) above, with R90A, A174R counted along it

O=c1[nH]c(=O)n([C@H]2C[C@H](O)[C@@H](COP(=O)(O)O)O2)cc1F [5F-dUMP, 5-fluoro-2′-deoxyuridine-5′-monophosphate]
oxidation of reduced FDTS in the presence of CH2THF [1]: cannot oxidize reduced FDTS

O=c1ccn([C@H]2C[C@H](O)[C@@H](CO)O2)c(=O)[nH]1 [dU, 2′-Deoxyuridine]
oxidation of reduced FDTS flavin in the presence of CH2THF [2]: failed to oxidize reduced WT FDTS; also recorded: neither dU nor dUMS cause oxidation of the reduced flavin; also recorded: No oxidation of the flavin occurred
loss of binding energy ([3]; dU binding to WT FDTS vs dUMP): ~ 5.2 kcal/mol

O=c1ccn([C@H]2C[C@H](O)[C@@H](COP(=O)(O)O)O2)c(=O)[nH]1 [dUMP, 2′-deoxyuridine-5′-monophosphate]
rate constant for flavin oxidation, fold smaller than wild-type FDTS [4]: 8 fold
pKa of N3 of dUMP bound to FDTS ([5]; bound to WT FDTS, by the interaction of R174): below 8
stabilization of the N3 anion of bound dUMP by R174 ([5]; fully ionized at pH 8): at least 2.8 kcal mol^−1
Kd [6]: 109 ± 6 µM
loss of binding energy ([6]; dUMP binding to R174A FDTS vs WT): ~ 5.4 kcal/mol
pKa for N3 of dUMP ([7]; aqueous solution): 9.3
pKa of anionic phosphate oxygen of dUMP ([7]; phosphate oxygen, reference not given): about 7
Kd ([3]; Kd, WT FDTS, 0.1 M Tris-HCl, pH 8 at 25 °C, estimate from fitting to Eq. 1): ~0.03 µM
rate constant for flavin oxidation, fold smaller than wild-type FDTS [8]: 3000 fold
Kd [9]: 14 ± 2 µM
loss of binding energy ([9]; dUMP binding to R90A FDTS vs WT): ~ 4.0 kcal/mol

O=c1ccn([C@H]2C[C@H](O)[C@@H](COS(=O)(=O)O)O2)c(=O)[nH]1 [dUMS, 2′-deoxyuridine-5′-monosulfate]
oxidation of reduced FDTS flavin in the presence of CH2THF [2]: unable to oxidize reduced FDTS; also recorded: failed to oxidize reduced FDTS; also recorded: neither dU nor dUMS cause oxidation of the reduced flavin; also recorded: No oxidation of the flavin occurred
